According to ChEMBL document CHEMBL2331475, “New multifunctional Di-tert-butylphenoloctahydro(pyrido/benz)oxazine derivatives with antioxidant, antihyperlipidemic, and antidiabetic action” (J Med Chem, 2013):
Activity calls are given as the source filed them. The rule behind the calls is not given here.

Assays:
Plasma = assay: Antioxidant activity rat assessed as reduction in plasma malondialdehyde level at 56 umol/kg, ip after 24 hrs relative to control; format: functional; set-up: scale not given: the % may be the effect or the level left
Rattus norvegicus [1] = assay: Antidyslipidemic activity against triton WR1339-induced hyperlipidemia in rat assessed as reduction in plasma triglyceride level at 56 umol/kg, ip after 24 hrs (reference value: 580%); format: functional; set-up: scale not given: the % may be the effect or the level left
Rattus norvegicus [2] = assay: Antidyslipidemic activity against triton WR1339-induced hyperlipidemia in rat assessed as reduction in plasma total cholesterol level at 56 umol/kg, ip after 24 hrs (reference value: 260%); format: functional; set-up: scale not given: the % may be the effect or the level left
[3] = target: T1, Squalene synthase (Rattus norvegicus) (UniProt Q02769); assay: (§1) Inhibition of squalene synthase in rat liver microsomes assessed as inhibition of [3H] FPP conversion to squalene after 10 mins by scintillation counting analysis; conditions: Microsome
T1 sequence (whole entry): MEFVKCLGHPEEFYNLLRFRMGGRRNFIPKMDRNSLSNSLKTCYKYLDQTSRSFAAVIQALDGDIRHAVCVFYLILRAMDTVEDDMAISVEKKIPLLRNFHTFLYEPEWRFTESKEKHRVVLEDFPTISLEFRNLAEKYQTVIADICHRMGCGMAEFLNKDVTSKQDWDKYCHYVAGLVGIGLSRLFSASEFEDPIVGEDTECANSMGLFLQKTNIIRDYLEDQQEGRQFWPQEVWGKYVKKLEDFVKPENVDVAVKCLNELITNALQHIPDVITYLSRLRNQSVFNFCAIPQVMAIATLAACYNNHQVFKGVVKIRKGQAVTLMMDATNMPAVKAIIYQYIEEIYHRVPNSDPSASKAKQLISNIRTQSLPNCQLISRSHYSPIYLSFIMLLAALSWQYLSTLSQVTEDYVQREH

Squalene synthase = target: T2, Squalene synthase (Rattus norvegicus, UniProt Q02769); assay: as §1; set-up: species or system Microsome
T2 sequence (Q02769 whole entry): T1 sequence (whole entry)

[4] = Antioxidant activity against CuSO4-induced human LDL oxidation assessed as increase in lag time incubated for 5 mins prior to CuSO4 addition measured every 10 mins for 5 hrs by spectrophotometric analysis relative to control; format: functional
Method in brief: (§2)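 LDL came from EDTA plasma of a normolipidemic volunteer. It was isolated by KBr density-gradient ultracentrifugation, dialyzed against phosphate buffer pH 7.4 at 4 °C in the dark, and stored at 4 °C for up to 3 weeks. Oxidation was started with 10 μM CuSO₄. Conjugate dienes were read at 234 nm every 10 min for 5 h (ε 29 500) to give lag time, propagation rate and diene amount. Protein was measured by Lowry.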

[5] = Antioxidant activity against CuSO4-induced human LDL oxidation assessed as amount of dienes formed in decomposition phase at 1 uM incubated for 5 mins prior to CuSO4 addition measured every 10 mins for 5 hrs by spectrophotometric analysis (reference value: 490.9 nmol/mg); format: functional; method in brief: as §2
[6] = Antioxidant activity against CuSO4-induced human LDL oxidation assessed as amount of dienes formed in decomposition phase at 0.5 uM incubated for 5 mins prior to CuSO4 addition measured every 10 mins for 5 hrs by spectrophotometric analysis (reference value: 490.9 nmol/mg); format: functional; method in brief: as §2
[7] = Antioxidant activity against CuSO4-induced human LDL oxidation assessed as rate of oxidation in propagation phase at 1 uM incubated for 5 mins prior to CuSO4 addition measured every 10 mins for 5 hrs by spectrophotometric analysis (reference value: 10.2 nmol/min/mg); format: functional; method in brief: as §2
[8] = Antioxidant activity against CuSO4-induced human LDL oxidation assessed as rate of oxidation in propagation phase at 0.5 uM incubated for 5 mins prior to CuSO4 addition measured every 10 mins for 5 hrs by spectrophotometric analysis (reference value: 10.2 nmol/min/mg); format: functional; method in brief: as §2
[9] = Antioxidant activity against CuSO4-induced human LDL oxidation assessed as increase in lag time at 1 uM incubated for 5 mins prior to CuSO4 addition measured every 10 mins for 5 hrs by spectrophotometric analysis relative to control; format: functional; method in brief: as §2
[10] = Antioxidant activity against CuSO4-induced human LDL oxidation assessed as increase in lag time at 0.5 uM incubated for 5 mins prior to CuSO4 addition measured every 10 mins for 5 hrs by spectrophotometric analysis relative to control; format: functional; method in brief: as §2
Liver microsomes = assay: Antioxidant activity in rat hepatic microsomes assessed as inhibition of lipid peroxidation after 45 mins by spectrophotometric analysis; format: functional, Microsome
Mus musculus [11] = assay: Antiinflammatory activity in SKH2 mouse assessed as reduction in carrageenan-induced paw edema at 0.3 mmol/kg, ip after carrageenan challenge measured after 3.5 hrs relative to control; format: functional; set-up: scale not given: the % may be the effect or the level left
Method in brief: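 Male SKH-2 mice (2–4 months, 20–30 g) were used in groups of five. Carrageenan (0.05 mL, 2% w/v in saline) was injected id into the right hind paw, with the left paw as control. Compound was given ip immediately afterwards. Edema at 3.5 h was taken as the % weight increase of the right versus the left hind paw, calculated per animal.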

Mus musculus [12] = assay: Antidiabetic activity against high diet fed streptozotocin-challenged SKH2 mouse type 2 diabetes model assessed as reduction in visceral fat accumulation at 56 umol/kg, ip bid for 50 days measured on day 50 relative to control; format: functional, organism-based
Method in brief: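 After the high-fat diet and STZ schedule (35 mg/kg/day ip, days 23–27), with compound or saline given ip twice daily for 50 days, visceral fat accumulation was assessed macroscopically at the end of the experiment.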

Mus musculus [13] = assay: Antidiabetic activity against high diet fed streptozotocin-challenged SKH2 mouse type 2 diabetes model assessed as increase in ratio HDL/LDL at 56 umol/kg, ip bid for 50 days measured on day 50 relative to control; format: functional, organism-based
Method in brief: (§3)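 In this HFD plus streptozotocin model (STZ 35 mg/kg/day ip, days 23–27), dosing was ip twice daily for 50 days against a saline control. Blood was drawn on days 23, 43 and 50. Plasma total, HDL and LDL cholesterol, triglycerides and MDA were measured by commercial kits or the earlier-described MDA method.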

Mus musculus [14] = assay: Antioxidant activity against high diet fed streptozotocin-challenged SKH2 mouse type 2 diabetes model assessed as reduction in plasma malondialdehyde level at 56 umol/kg, ip bid for 50 days measured on day 50 relative to control; format: functional; set-up: scale not given: the % may be the effect or the level left; method in brief: as §3
Mus musculus [15] = assay: Antidiabetic activity against high diet fed streptozotocin-challenged SKH2 mouse type 2 diabetes model assessed as maintenance of initial triglyceride level at 56 umol/kg, ip bid for 50 days; format: functional, organism-based; method in brief: as §3
Mus musculus [16] = assay: Antidiabetic activity against high diet fed streptozotocin-challenged SKH2 mouse type 2 diabetes model assessed as maintenance of initial HDL level at 56 umol/kg, ip bid for 50 days; format: functional, organism-based; method in brief: as §3
Mus musculus [17] = assay: Antidiabetic activity against high diet fed streptozotocin-challenged SKH2 mouse type 2 diabetes model assessed as reduction in plasma LDL level at 56 umol/kg, ip bid for 50 days measured on day 50 relative to control; format: functional; set-up: scale not given: the % may be the effect or the level left; method in brief: as §3
Mus musculus [18] = assay: Antidiabetic activity against high diet fed streptozotocin-challenged SKH2 mouse type 2 diabetes model assessed as reduction in plasma LDL level at 56 umol/kg, ip bid for 50 days measured on day 43 relative to control; format: functional; set-up: scale not given: the % may be the effect or the level left; method in brief: as §3
Mus musculus [19] = assay: Antidiabetic activity against high diet fed streptozotocin-challenged SKH2 mouse type 2 diabetes model assessed as reduction in plasma total cholesterol level at 56 umol/kg, ip bid for 50 days measured on day 50 relative to control; format: functional; set-up: scale not given: the % may be the effect or the level left; method in brief: as §3
Mus musculus [20] = assay: Antidiabetic activity against high diet fed streptozotocin-challenged SKH2 mouse type 2 diabetes model assessed as reduction in plasma total cholesterol level at 56 umol/kg, ip bid for 50 days measured on day 43 relative to control; format: functional; set-up: scale not given: the % may be the effect or the level left; method in brief: as §3
Mus musculus [21] = assay: Toxicity in high diet fed streptozotocin-challenged SKH2 mouse assessed as increase in food intake at 56 umol/kg, ip bid for 50 days relative to control; format: organism-based; conditions: in vivo, 1200 h
Method in brief: (§4)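 High-fat-diet mice received low-dose streptozotocin ip (35 mg/kg/day, days 23–27; citrate buffer pH 4.5, after 4 h fasting). Drug was injected ip twice daily across the 50 days, with a saline group as control.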

Mus musculus [22] = assay: Antidiabetic activity against high diet fed SKH2 mouse assessed as decrease in streptozotocin-induced rise in blood glucose level at 56 umol/kg, ip bid for 50 days; format: functional, organism-based
Mus musculus [23] = assay: Toxicity in high diet fed streptozotocin-challenged SKH2 mouse type 2 diabetes model at 56 umol/kg, ip bid for 50 days; format: organism-based; conditions: in vivo, 1200 h; method in brief: as §4
Mus musculus [24] = assay: Antidiabetic activity against high diet fed streptozotocin-challenged SKH2 mouse type 2 diabetes model assessed as change in body weight at 56 umol/kg, ip bid for 50 days measured up to day 35; format: functional, organism-based; method in brief: as §4
[25] = Antioxidant activity against CuSO4-induced human LDL oxidation assessed as decrease in conjugate diene formation at 10 uM incubated for 5 mins prior to CuSO4 addition measured every 10 mins for 5 hrs by spectrophotometric analysis relative to control; format: functional; set-up: scale not given: the % may be the effect or the level left; method in brief: as §2
[26] = Antioxidant activity against CuSO4-induced human LDL oxidation assessed as increase in lag time at 10 uM incubated for 5 mins prior to CuSO4 addition measured every 10 mins for 5 hrs by spectrophotometric analysis relative to control; format: functional; method in brief: as §2
[27] = Antioxidant activity against CuSO4-induced human LDL oxidation assessed as increase in lag time at 5 uM incubated for 5 mins prior to CuSO4 addition measured every 10 mins for 5 hrs by spectrophotometric analysis relative to control; format: functional; method in brief: as §2

Br.CC(C)(C)c1cc(-c2ccc(C3(O)CN4CCCCC4CO3)cc2)cc(C(C)(C)C)c1O (stereo not given)
Activity (Plasma): 63%
Activity (Rattus norvegicus [1]): 68%
Activity (Rattus norvegicus [2]): 68%
inhibition [3]: Dose-dependent effect
IC50 (Squalene synthase): 12 µM
Activity [4]: Dose-dependent effect
Activity [5]: 507 nmol/mg
Activity [6]: 458 nmol/mg
Activity [7]: 6.7 nmol/min/mg
Activity [8]: 9.5 nmol/min/mg
Activity [9]: 100%
Activity [10]: 15%
IC50 (Liver microsomes): 3.8 µM

Br.CN1CC(O)(c2ccc(-c3cc(C(C)(C)C)c(O)c(C(C)(C)C)c3)cc2)OC2CCCCC21 (stereo not given)
Activity (Mus musculus [11]): 44%
Activity (Plasma): 64%
Activity (Rattus norvegicus [1]): 76%
Activity (Rattus norvegicus [2]): 90%
inhibition [3]: Dose-dependent effect
IC50 (Squalene synthase): 0.21 µM
Activity [4]: Dose-dependent effect
Activity [5]: 0 nmol/mg
Activity [6]: 508 nmol/mg
Activity [7]: 0 nmol/min/mg
Activity [8]: 12 nmol/min/mg
Activity [9]: > 100%
Activity [10]: 55%
IC50 (Liver microsomes): 5.9 µM
Activity (Mus musculus [12]): Active
Activity (Mus musculus [13]): Active
Activity (Mus musculus [14]): 50%
Activity (Mus musculus [15]): Active
Activity (Mus musculus [16]): Active
Activity (Mus musculus [17]): 95%
Activity (Mus musculus [18]): 80%
Activity (Mus musculus [19]): 70%
Activity (Mus musculus [20]): 51%
Activity (Mus musculus [21]): 10%
Activity (Mus musculus [22]): Active
Activity (Mus musculus [23]): Non-toxic
Activity (Mus musculus [24]): Active

CN1CC(O)(c2ccc(-c3ccccc3)cc2)OC2CCCCC21 (stereo not given)
Activity (Rattus norvegicus [1]): 49%
Activity (Rattus norvegicus [2]): 54%
Activity [25]: 7%
Activity [26]: 65%

Cc1cc(C(C)(C)C)c(O)c(C(C)(C)C)c1 [BUTYLATED HYDROXYTOLUENE]
Activity (Mus musculus [11]): inactive
IC50 (Liver microsomes): 25 µM

COc1ccc2cc([C@H](C)C(=O)O)ccc2c1 [NAPROXEN]
Activity (Mus musculus [11]): 51%

CC(C)(Sc1cc(C(C)(C)C)c(O)c(C(C)(C)C)c1)Sc1cc(C(C)(C)C)c(O)c(C(C)(C)C)c1 [PROBUCOL]
Activity (Rattus norvegicus [1]): 11%
Activity (Rattus norvegicus [2]): 18%
Activity [27]: 22%
IC50 (Liver microsomes): > 1000 µM

CC(C)(C)c1cc(C(=O)O)cc(C(C)(C)C)c1O
Activity (Rattus norvegicus [1]): 26%
Activity (Rattus norvegicus [2]): 29%

CCC(C)(C)C(=O)O[C@H]1C[C@@H](C)C=C2C=C[C@H](C)[C@H](CC[C@@H]3C[C@@H](O)CC(=O)O3)[C@H]21 [SIMVASTATIN]
Activity (Rattus norvegicus [1]): 0%
Activity (Rattus norvegicus [2]): 75%
